Screening data as filed in PubChem.
Calb FLC: C. albicans growth modulation with fluconazole. C. albicans CaCi-2 (fluconazole-resistant clinical isolate) + fluconazole, Alamar Blue growth, 48 h. growth inhibition, % (no concentration beside the values). 300,000 tested, 0.57% active. AID 1979;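 active = growth inhibition above about 58% in most replicates, limit read from the data, passing the limit was not always enough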;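 note: all wells also contain fluconazole at 8 µg/ml as a sub-toxic cotreatment; 0% = median of DMSO wells and 100% = median of geldanamycin control wells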
NLRP3 yeast inh: inhibitors of NALP3 inflammasome in yeast; Yeast reconstituted NLRP3/ASC/caspase-1, beta-gal luminescence, 24 h; 330,000 tested, 0.39% active; inhibition, % at 10 µM;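 active = inhibition of 50% or more; inactive = inhibition below 50%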;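 note: plate controls were induced DMSO wells for no effect and uninduced yeast grown without galactose for full effect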
T cruzi repl: T. cruzi replication inhibition | T. cruzi beta-gal in NIH3T3, luminescence, 90 h | inhibition, % (concentration not given with the values) | 300,000 tested, 1.4% active | AID 1885;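 active = mean inhibition across valid replicates above about 55%, limit read from the data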;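 note: signal also drops with host cell toxicity which is not excluded here; 0% = plate median of DMSO wells and 100% = zero luminescence signal; higher percent means less beta-gal luminescence so fewer parasites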
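System: NIH/3T3 fibroblasts plus reporter T. cruzi. Medium: DMEM plus 2% FBS. Probe or stimulus: 5000 reporter trypomastigotes per well. Compound: single 50 nL compound addition per well in DMSO. Incubation: co-culture of at least 90 h after 3 h attachment. Detection: GalScreen β-gal luminescence, detergent lysis, 60 min. Evaluation: parasite load inhibition, %.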
NALP1 inh: blocks the NALP1 inflammasome reconstituted in yeast. 280,000 tested, 0.61% active. S. cerevisiae NALP1/ASC/caspase-1 growth, X-gal OD620, 72 h. AID 2071. inhibition, % at 10 µM; in the data active = inhibition mostly above about 24%, no sharp cut-off; inactive = mostly below about 32%
L major viab: Leishmania major promastigote growth inhibition; Leishmania major promastigotes, resazurin fluorescence viability; 200,000 tested, 9% active; inhibition, % at 10 µM; AID 1063; in the data active = inhibition above about 50%;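 note: promastigotes grown with compound for 44 hours at 28 °C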
PolyA inh: inhibitors of polyadenylation in S. cerevisiae; S. cerevisiae SKY197-pL101 polyadenylation reporter, beta-gal luminescence; efflux-impaired pdr1/pdr3 knockout yeast; score 100 = 6 SD above DMSO; activity score, % at 12 µM; 300,000 tested, 0.02% active;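 active = lowest replicate activity score at least 50, where 100 means six control SD above control mean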;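 note: yeast exposed to compound for 9 h at 30 °C; higher score means more reporter readthrough which indicates perturbed polyadenylation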
Starred values were filed as active, the others as inactive. Shown is part of a subset that was picked to be rich in hits.

For Cc1ccc2cc(CN(Cc3ccc4c(c3)OCO4)Cc3nnnn3Cc3ccco3)c(=O)[nH]c2c1C the results were Calb FLC 11.3, NLRP3 yeast inh 2.7, T cruzi repl 40.9, NALP1 inh -16.5, L major viab 68.5* and PolyA inh 3.6.
COCCn1nnnc1CN(CCc1ccccc1)Cc1cc2ccc(C)cc2[nH]c1=O was read as NLRP3 yeast inh -3.8, T cruzi repl 35.1, NALP1 inh -3.8, L major viab 100.3* and PolyA inh -6.0.
`OC(COc1ccccc1)CN1CCN(CC(O)COc2ccccc2)CC1` (configuration not stated) gave Calb FLC 22.1, NLRP3 yeast inh 21.6, T cruzi repl -5.8, NALP1 inh 20.6, L major viab 87.0* and PolyA inh -16.9.
CC(C)(C)NS(=O)(=O)c1ccc(NC(=O)C(Sc2ccccc2)c2ccccc2)cc1 (configuration not stated) was read as Calb FLC inconclusive, NLRP3 yeast inh 20.4, T cruzi repl 55.8*, NALP1 inh 20.7, L major viab 55.7* and PolyA inh 16.2.
`CCN(CC)C(=O)CSc1nnc(COc2ccccc2)n1N` gave Calb FLC inconclusive, NLRP3 yeast inh -17.6, T cruzi repl -16.8, NALP1 inh -5.5, L major viab -5.3 and PolyA inh -4.1.
COc1cccc(CNC(=O)CCC2CCCN(C(=O)c3cccnc3SC)C2)c1 (configuration not stated) was read as Calb FLC -10.0, NLRP3 yeast inh -16.0, T cruzi repl 6.3, NALP1 inh 27.6 and PolyA inh -1.6.
Screening COc1ccc(NS(=O)(=O)c2cc(NC(=O)/C=C/c3cc(OC)ccc3OC)ccc2N2CCCCC2)cc1 returned Calb FLC -5.8, NLRP3 yeast inh 16.2, T cruzi repl 12.3, NALP1 inh 27.1, L major viab 92.1* and PolyA inh 5.5.
O=C(/C=C/c1ccc(F)cc1)NNC(=O)CCN1CCN(Cc2ccccc2)CC1 was read as Calb FLC -4.5, NLRP3 yeast inh 19.0, T cruzi repl -2.6, NALP1 inh 11.0, L major viab 54.5* and PolyA inh 15.8.
`Cc1nn(C)cc1C(C(=O)NC1CCCCC1)N(Cc1ccccc1Cl)C(=O)c1cnccn1` (configuration not stated) gave Calb FLC 78.3*, NLRP3 yeast inh 8.3, T cruzi repl 7.4, NALP1 inh 14.8, L major viab -6.4 and PolyA inh 9.5.
`O=C(Nc1ccccc1)c1ccc(S(=O)(=O)N2CCCC2)cc1` gave Calb FLC 6.5, NLRP3 yeast inh 21.1, T cruzi repl -8.2, NALP1 inh -10.9, L major viab -1.0 and PolyA inh -9.7.
C=CCNc1oc(-c2cccc(Cl)c2)nc1C#N was read as NLRP3 yeast inh 12.6.
`Cc1nn(-c2ccccc2)c(=S)c2ccccc12` gave Calb FLC 3.8, NLRP3 yeast inh -0.2, T cruzi repl -14.1, NALP1 inh 9.9, L major viab 71.0* and PolyA inh -12.1.
For O=C(NCc1ccccn1)C1CCN(C(=O)c2cc3sccc3n2Cc2ccc(F)cc2)CC1 the results were Calb FLC 13.5, NLRP3 yeast inh 10.3, T cruzi repl -1.5, NALP1 inh 21.1, L major viab 9.1 and PolyA inh 11.3.
Screening CCNc1nc(SCCOc2ccc(Br)cc2)nc(N(C)C)n1 returned Calb FLC 8.7, NLRP3 yeast inh 16.5, T cruzi repl 34.3, NALP1 inh -3.2, L major viab 58.0* and PolyA inh 8.7.
O=C(NCC(c1ccco1)N1CCN(c2ccccc2)CC1)c1ccc2c(c1)OCO2 (configuration not stated) was read as Calb FLC -6.2, NLRP3 yeast inh 10.0, T cruzi repl 8.2, NALP1 inh -6.9, L major viab 23.4 and PolyA inh 24.7.
Screening Cc1noc(C)c1S(=O)(=O)Nc1ccc(C(=O)N2CCCCC2)cc1 returned Calb FLC -3.1, NLRP3 yeast inh 0.9, T cruzi repl -15.8, NALP1 inh 37.5, L major viab -4.9 and PolyA inh -20.5.
Cc1ccc(-c2nnc(Nc3ccc4c(c3)OCO4)c3ccccc23)cc1S(=O)(=O)NC(C)C was read as Calb FLC 7.4, NLRP3 yeast inh -0.8, T cruzi repl 38.2, NALP1 inh 20.9, L major viab 91.4* and PolyA inh 16.6.
CN(C)c1ccc(NC(=O)CN2CCN(CC(=O)Nc3ccc(F)cc3)CC2)cc1 was read as Calb FLC 6.4, NLRP3 yeast inh 8.3, T cruzi repl -2.2, NALP1 inh 36.6, L major viab -6.5 and PolyA inh 16.6.
